18 compounds from ChEMBL document CHEMBL3351828, “Design and optimization of highly-selective fungal CYP51 inhibitors” (Bioorg Med Chem Lett, 2014) can be followed below.

A short description of data set [1]: Selectivity index, ratio of IC50 for human hepatocytes CYP3A4 to MIC for Trichophyton rubrum. Also on record: species or system Hepatocyte. The essentials: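 CYP3A4 IC50 measured in pooled human hepatocyte microsomes with 150 μM testosterone as substrate, a concentration equal to the Km determined in the same lab. […] Selectivity index calculated as CYP3A4 IC50 (μM) divided by T. rubrum MIC (μg/mL).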

The target in a further data set is Cytochrome P450 3A4 (Homo sapiens, UniProt P08684). Briefly: Inhibition of CYP3A4 in human hepatocytes using testosterone as substrate by HPLC/MS/MS method. In kind it is ADME, cell-based, Hepatocyte.
Data set [2] deals with Candida albicans. Kind of data set: Antifungal activity against Candida albicans by broth macrodilution method. Type of data set: functional. The essentials: (§1)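 MIC against standard ATCC isolates determined under CLSI guidelines, M27-A3 for yeasts. […] Units μg/mL.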
The test system of a further data set is Trichophyton rubrum. Kind of data set: Antifungal activity against Trichophyton rubrum by broth macrodilution method. Type of data set: functional. The procedure, abridged: as §1
Data set [3] deals with Candida albicans. Briefly: Antifungal activity against Candida albicans R303 infected in CD-1 mouse assessed as reduction of kidney fungal burden at 50 mg/kg, po administered 2 hrs post infection on day 1 measured on day 2 relative to vehicle-treated control. In kind it is functional. The essentials: (§2)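 Female CD-1 mice (7 weeks, 18-25 g) made neutropenic with IP cyclophosphamide (150 mg/kg) on days 4 and 1 before tail-vein inoculation with C. albicans R303. Single oral dose given 2 h after infection on day 1. Kidneys harvested day 2 and homogenized in PBS. CFU/kidney counted on SDA plates from serial dilutions. Percent reduction taken versus vehicle-treated controls. Fluconazole used as positive control.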

In data set [4] the test system is Candida albicans. Kind of data set: Antifungal activity against Candida albicans R303 infected in CD-1 mouse assessed as reduction of kidney fungal burden at 10 mg/kg, po administered 2 hrs post infection on day 1 measured on day 2 relative to vehicle-treated control. In kind it is functional. The procedure, abridged: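 Female CD-1 mice (7 weeks, 18-25 g) made neutropenic with IP cyclophosphamide 150 mg/kg at 4 and 1 days before tail-vein inoculation with C. albicans R303. Single oral dose 2 h post-infection on day 1. Kidneys harvested day 2, homogenized in PBS, serially diluted and plated on SDA for CFU/kidney. Read-out: percent reduction in kidney fungal burden versus vehicle-treated controls.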

The next data set has as its target Cytochrome P450 2C19 (Homo sapiens, UniProt P33261). Briefly: Inhibition of CYP2C19 (unknown origin). Type of data set: ADME.
Data set [5] in a line: Half life in po dosed human. In kind it is ADME, organism-based. The following applies: in vivo.
The nature of data set [6]: Metabolic stability in human liver microsomes after 2 hrs. In kind it is ADME. The following applies: read-out: Stability. For orientation: Microsomes from liver hold many membrane-bound enzymes, among them those of drug oxidation.
Data set [7] concerns the target Lanosterol 14-alpha demethylase (Candida albicans (strain SC5314 / ATCC MYA-2876) (Yeast), UniProt P10613). Kind of data set: Binding affinity to Candida albicans CYP51.
For data set [8], the system named is Candida albicans. Briefly: Antifungal activity against Candida albicans infected in mouse candidiasis model assessed as reduction of kidney fungal burden at 10 mg/kg, po. Also on record: scale not given: the % may be the effect or the level left. Type of data set: functional.
The test system of data set [9] is Trichophyton mentagrophytes. Briefly: Antifungal activity against Trichophyton mentagrophytes infected in guinea pig dermatophytosis model assessed as mycological efficacy at 10 mg/kg, po administered for 9 days. In kind it is functional.
In a further data set the target is Cytochrome P450 2C9 (Homo sapiens, UniProt P11712). Briefly: Inhibition of CYP2C9 (unknown origin). In kind it is ADME.
The nature of data set [10]: Selectivity for yeast CYP51 over human CYP51.
For data set [11], the system named is Candida albicans. Briefly: Antifungal activity against Candida albicans R303 infected in CD-1 mouse assessed as reduction of kidney fungal burden at 20 mg/kg, po administered 2 hrs post infection on day 1 measured on day 2 relative to vehicle-treated control. In kind it is functional. The procedure, abridged:
as §2

In brackets after ≈: the same amount, converted by molar mass.

Cytochrome P450 3A4, sequence (P08684 whole entry): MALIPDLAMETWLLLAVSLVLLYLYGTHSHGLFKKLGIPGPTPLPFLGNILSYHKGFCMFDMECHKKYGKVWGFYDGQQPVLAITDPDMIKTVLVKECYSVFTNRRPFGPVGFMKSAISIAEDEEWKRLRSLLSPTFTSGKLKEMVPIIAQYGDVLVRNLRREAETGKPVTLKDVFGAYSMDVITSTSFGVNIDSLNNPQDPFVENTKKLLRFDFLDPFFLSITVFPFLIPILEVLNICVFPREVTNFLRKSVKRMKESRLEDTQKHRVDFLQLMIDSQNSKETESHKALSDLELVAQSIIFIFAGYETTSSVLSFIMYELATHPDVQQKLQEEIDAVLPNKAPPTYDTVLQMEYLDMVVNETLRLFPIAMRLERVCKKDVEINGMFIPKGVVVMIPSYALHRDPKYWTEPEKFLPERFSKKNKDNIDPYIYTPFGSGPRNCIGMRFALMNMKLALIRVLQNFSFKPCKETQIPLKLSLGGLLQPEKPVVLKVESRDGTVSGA
Cytochrome P450 2C19, sequence (P33261 whole entry): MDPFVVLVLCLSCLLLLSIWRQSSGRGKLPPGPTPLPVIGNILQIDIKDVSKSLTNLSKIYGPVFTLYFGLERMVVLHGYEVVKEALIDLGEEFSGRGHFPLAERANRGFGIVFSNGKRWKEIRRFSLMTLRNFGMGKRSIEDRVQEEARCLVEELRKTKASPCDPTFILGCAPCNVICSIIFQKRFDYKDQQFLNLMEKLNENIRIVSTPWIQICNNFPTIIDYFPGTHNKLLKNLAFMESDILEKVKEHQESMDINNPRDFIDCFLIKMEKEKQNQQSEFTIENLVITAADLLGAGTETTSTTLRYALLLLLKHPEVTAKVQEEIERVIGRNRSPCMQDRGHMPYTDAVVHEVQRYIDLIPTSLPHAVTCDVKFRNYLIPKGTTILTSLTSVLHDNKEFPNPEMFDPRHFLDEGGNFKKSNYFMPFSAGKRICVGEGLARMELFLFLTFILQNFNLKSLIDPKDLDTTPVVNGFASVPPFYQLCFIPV
Cytochrome P450 2C9, sequence (P11712 whole entry): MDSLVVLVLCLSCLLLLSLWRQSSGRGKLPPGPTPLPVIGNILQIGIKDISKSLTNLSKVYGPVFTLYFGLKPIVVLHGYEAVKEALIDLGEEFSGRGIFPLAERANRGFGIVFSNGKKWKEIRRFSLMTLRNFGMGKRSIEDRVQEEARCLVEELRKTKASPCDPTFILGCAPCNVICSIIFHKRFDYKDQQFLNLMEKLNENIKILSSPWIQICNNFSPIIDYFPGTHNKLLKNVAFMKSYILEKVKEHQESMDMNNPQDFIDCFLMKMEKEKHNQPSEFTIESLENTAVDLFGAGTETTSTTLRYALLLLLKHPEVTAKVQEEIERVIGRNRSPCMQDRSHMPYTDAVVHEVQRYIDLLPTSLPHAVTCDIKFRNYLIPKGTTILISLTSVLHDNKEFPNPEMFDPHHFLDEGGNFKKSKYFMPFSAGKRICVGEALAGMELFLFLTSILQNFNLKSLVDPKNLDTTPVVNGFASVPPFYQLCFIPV
Lanosterol 14-alpha demethylase, sequence (P10613 whole entry): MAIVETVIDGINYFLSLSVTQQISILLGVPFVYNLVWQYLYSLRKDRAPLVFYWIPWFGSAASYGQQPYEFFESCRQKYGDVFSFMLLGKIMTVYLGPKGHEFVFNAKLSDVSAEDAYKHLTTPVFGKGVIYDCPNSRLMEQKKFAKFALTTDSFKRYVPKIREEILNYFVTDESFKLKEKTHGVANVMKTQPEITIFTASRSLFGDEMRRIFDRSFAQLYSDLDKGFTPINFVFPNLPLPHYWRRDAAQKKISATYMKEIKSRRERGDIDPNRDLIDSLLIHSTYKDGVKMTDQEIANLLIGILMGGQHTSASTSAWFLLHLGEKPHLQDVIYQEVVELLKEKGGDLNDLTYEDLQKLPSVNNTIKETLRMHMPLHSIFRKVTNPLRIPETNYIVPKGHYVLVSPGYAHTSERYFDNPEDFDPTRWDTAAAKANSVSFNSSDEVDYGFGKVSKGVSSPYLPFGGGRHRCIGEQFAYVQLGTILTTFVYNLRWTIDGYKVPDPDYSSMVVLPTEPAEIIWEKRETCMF

For the compound `O[C@@](Cn1cnnn1)(c1ccc(F)cc1F)C(F)(F)c1ccc(-c2ccc(C(F)(F)F)cc2)cn1`, the “Selectivity Index” value in [1] turned out to be 27000. Moreover, the IC50 against Cytochrome P450 3A4 was 54 µM. Further, the MIC50 in the data set on Candida albicans [2] is ≤ 0.001 µg/mL; in the data set with Trichophyton rubrum, 0.002 µg/mL (≈ 0.00402 µM).

In turn, `C[C@@H](c1ncncc1F)[C@](O)(Cn1ccnc1)c1ccc(F)cc1F` displayed a concentration for half-maximal inhibition (IC50) against Cytochrome P450 3A4 of 0.8 µM. Besides, the MIC50 with Candida albicans [2] came to 0.5 µg/mL (≈ 1.44 µM).

As for `OC(Cn1cnnn1)(c1ccc(F)cc1F)C(F)(F)c1ccccn1` (stereo not given), the midpoint of inhibition on Cytochrome P450 3A4, the IC50, lay at 136 µM. Besides, in the data set on Candida albicans [3], the Efficacy was determined as 98%. In the data set with Candida albicans [2], the MIC50 worked out at 0.25 µg/mL (≈ 0.708 µM).

In the case of `OC(Cn1cnnn1)(c1ccc(F)cc1F)C(F)(F)c1ccc(-c2ccc(F)cc2)cn1` (stereo not given), the Efficacy in the data set on Candida albicans [4] is recorded as 99%. Also, the MIC50 in the data set on Candida albicans [2] turned out to be 0.016 µg/mL (≈ 0.0358 µM).

At Cytochrome P450 3A4, `C[C@@H](c1ncncc1F)[C@](O)(Cn1ccnn1)c1ccc(F)cc1F` returned an IC50 of 8 µM. Also, the MIC50 against Candida albicans [2] is > 16 µg/mL.

The compound `C[C@@H](c1ncncc1F)[C@](O)(Cn1cncn1)c1ccc(F)cc1F` [VORICONAZOLE] yielded an MIC50 against Candida albicans [2] of 0.06 µg/mL (≈ 0.172 µM).

`N#Cc1ccc(-c2ccc(C(F)(F)C(O)(Cn3cnnn3)c3ccc(F)cc3F)nc2)cc1` (stereo not given): the IC50 against Cytochrome P450 3A4 came to 16 µM. Besides, the Efficacy with Candida albicans [3] is 100%. For the same compound, the MIC50 in the data set with Candida albicans [2] was ≤ 0.016 µg/mL.

As to `O[C@@](Cn1cnnn1)(c1ccc(F)cc1F)C(F)(F)c1ccc(-c2ccc(OC(F)(F)F)cc2)cn1`, the “Selectivity Index” value in data set [1] is >79000. On Cytochrome P450 3A4, this compound showed an IC50 of 79 µM. Besides, the MIC50 against Candida albicans [2] and in the data set with Trichophyton rubrum was ≤ 0.001 µg/mL each time.

As for `C[C@@H](c1ncncc1F)[C@](O)(Cn1cnnc1)c1ccc(F)cc1F`, on Cytochrome P450 3A4, the IC50 stood at 51 µM. The MIC50 in the data set on Candida albicans [2] was > 16 µg/mL.

`O[C@@](Cn1cnnn1)(c1ccc(F)cc1F)C(F)(F)c1ccc(Cl)cn1` came in with an IC50 at Cytochrome P450 3A4 of 74 µM. Besides, the Efficacy with Candida albicans [3] is 100%. For the same compound, the MIC50 against Candida albicans [2] turned out to be 0.25 µg/mL (≈ 0.645 µM).

For `O[C@@](Cn1cnnn1)(c1ccc(F)cc1F)C(F)(F)c1ccc(-c2ccc(OCC(F)(F)F)cc2)cn1` [OTESECONAZOLE], the IC50 was 72 µM at Cytochrome P450 2C19, 65 µM against Cytochrome P450 3A4 and 99 µM against Cytochrome P450 2C9. The “Selectivity Index” value in data set [1] is >65000. Moreover, in data set [5], the half-life was > 24 h. Also, the remaining at 2 h in data set [6] was > 99%. In data set [7], the Kd was ≤ 0.039 µM. Also, the figures for the Activity (with Candida albicans [8]; in data set [9]) were 99% and 86%, respectively. For the same compound, the MIC50 in the data set with Candida albicans [2] and in the data set on Trichophyton rubrum was ≤ 0.001 µg/mL each time. For the same compound, the Selectivity ratio in data set [10] was > 2200.

As to `OC(Cn1cnnn1)(c1ccc(F)cc1F)C(F)(F)c1ccc(-c2ccc(C(F)(F)F)cc2)cn1` (stereo not given), the IC50 against Cytochrome P450 3A4 is > 60 µM. Besides, the MIC50 in the data set with Candida albicans [2] is ≤ 0.016 µg/mL. Besides, the Efficacy in the data set on Candida albicans [11] was 94%.

For `C[C@@H](c1ncncc1F)[C@](O)(Cn1ncnn1)c1ccc(F)cc1F`, the IC50 on Cytochrome P450 3A4 is 46 µM. For the same compound, the MIC50 in the data set on Candida albicans [2] turned out to be 8 µg/mL (≈ 22.8 µM).

On Cytochrome P450 3A4, `C[C@@H](c1ncncc1F)[C@](O)(Cn1cnnn1)c1ccc(F)cc1F` returned an IC50 of 32 µM. In the data set on Candida albicans [2], this compound yielded an MIC50 of 1 µg/mL (≈ 2.85 µM).

On to `OC(Cn1cncn1)(Cn1cncn1)c1ccc(F)cc1F` [FLUCONAZOLE], for which the Efficacy in the data set with Candida albicans [4] turned out to be 99%.

With `CCC(C)n1ncn(-c2ccc(N3CCN(c4ccc(OCC5COC(Cn6cncn6)(c6ccc(Cl)cc6Cl)O5)cc4)CC3)cc2)c1=O` (stereo not given) [ITRACONAZOLE], the MIC50 turned out to be 0.016 µg/mL (≈ 0.0227 µM) with Candida albicans [2] and 0.062 µg/mL (≈ 0.0879 µM) in the data set with Trichophyton rubrum.

`OC(Cn1cnnn1)(c1ccc(F)cc1F)C(F)(F)c1ccc(OCC(F)(F)F)cn1` (stereo not given): the IC50 on Cytochrome P450 3A4 is 72 µM. In the data set with Candida albicans [3], the Efficacy is given as 81%. The same compound gave an MIC50 against Candida albicans [2] of 0.06 µg/mL (≈ 0.133 µM).

Turning to `O[C@@](Cn1cnnn1)(c1ccc(F)cc1F)C(F)(F)c1ccc(-c2ccc(Cl)cc2)cn1`, the “Selectivity Index” value in data set [1] is on record as 9000. Besides, the IC50 against Cytochrome P450 3A4 came out at 36 µM. Further, the MIC50 against Candida albicans [2] is ≤ 0.001 µg/mL; against Trichophyton rubrum, 0.004 µg/mL (≈ 0.00862 µM).

What is called IC50 is the midpoint of a concentration-inhibition curve. The term MIC50 denotes an inhibitory concentration at the 50% level, which refers to growth in some studies and to a panel of isolates in others. As a reminder, the half-life is how long it takes for the measured level to halve. A word on the Kd: it is the free concentration of one partner at which half of the binding sites on the other are occupied at equilibrium, for simple one-to-one binding.
